# Test results reported in ChEMBL document CHEMBL5154915 (J Med Chem, 2022).
# The source made the active and inactive calls. The rule behind the calls is not given here.
# Tests used:
# Cavia porcellus [1] = species on record: Cavia porcellus; test: Activation of SERCA2a activity in guinea pig heart sarcoplasmic reticulum microsomal fraction assessed as increase in SERCA2a-Ca2+ affinity by measuring Kd of calcium at 10 to 100 nM preincubated for 5 mins followed by addition of 32-P-ATP measured after 15 mins; assay type: subcellular; details: filed as activator, dose 10-100 nM, time 20.0 min
# How it was run: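 Cardiac SR microsomes were prepared from healthy guinea pig hearts and contain SERCA2a plus PLN. Compounds were tested at 10 and 100 nM. ATPase was measured as 32P-ATP release at 37 °C, taking the cyclopiazonic acid (10 μM)-sensitive part, across Ca2+ 100–1500 nM. KdCa and Vmax were derived by curve fitting. N = 4–11; one-way RM ANOVA with Tukey or paired t-test.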
# Cavia porcellus [2] = species on record: Cavia porcellus; test: Activation of SERCA2a activity in guinea pig heart sarcoplasmic reticulum microsomal fraction assessed as increase in SERCA2a-Ca2+ affinity by measuring Kd of calcium at 100 nM preincubated for 5 mins followed by addition of 32-P-ATP measured after 15 mins relative to control; assay type: subcellular; details: time 20.0 min
# How it was run: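 Cardiac SR microsomes were prepared from healthy guinea pig hearts and contain SERCA2a plus PLN. Compounds were tested at 10 and 100 nM. KdCa and Vmax were derived by curve fitting. N = 4–11; one-way RM ANOVA with Tukey or paired t-test.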
# [3] = Acute toxicity in iv dosed Albino Swiss CD-1 mouse assessed as lethal dose after 24 hrs; assay type: organism-based; details: in vivo
# How it was run: (§1)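 Male Albino Swiss CD-1 mice received compound in saline. Intravenous doses were 100, 200, 250, 275 and 300 mg/kg (1–4 mice per group). Oral doses were 100, 200, 400, 600 and 800 mg/kg (4 per group). Vehicle-only controls were included.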
# Na+/K+ ATPase alpha 1 = Na+/K+ ATPase alpha 1 (Canis lupus familiaris, UniProt P50997); test: Inhibition of Beagle dog kidney NA+/K+ ATPase alpha 1 by measuring 32P-ATP hydrolysis at 0.0001 M preincubated for 10 mins followed by addition of 32P-ATP measured after 15 mins; assay type: toxicity; details: dog kidney Na+/K+ ATPase alpha 1, probe 32P-ATP, time 25 min
# How it was run: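 Na+/K+ ATPase-α1 was purified from dog kidney (specific activity 14 μmol/min/mg protein). Compounds were tested from 10–9 to 10–4 M. Activity is the ouabain (1 mM)-sensitive part of total 32P-ATP release at 37 °C. N = 2.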
# [4] = Acute toxicity in po dosed Albino Swiss CD-1 mouse assessed as lethal dose after 24 hrs; assay type: organism-based; details: in vivo; how it was run: as §1
# Cavia porcellus [5] = species on record: Cavia porcellus; test: Activation of SERCA1 activity in guinea pig skeletal muscle microsome from hind leg assessed as increase in SERCA1-Ca2+ affinity by measuring Kd of calcium at 30 to 1000 nM preincubated for 5 mins followed by addition of 32-P-ATP measured after 15 mins in presence of PLN (1-12) relative to control; assay type: microsomes; details: dose 30-1000 nM, time 20.0 min
# Cavia porcellus [6] = species on record: Cavia porcellus; test: Activation of SERCA1 activity in guinea pig skeletal muscle microsome from hind leg assessed as increase in SERCA1-Ca2+ affinity by measuring reversal of PLN (1-12)-induced shift in dissociation of calcium; assay type: microsomes; details: filed as activator, dose 30-1000 nM, DDE = dose-dependent effect
# Rattus norvegicus [7] = test: Hemodynamic activity in STZ-induced diabetic cardiomyopathy Sprague-Dawley rat model assessed as effect on systolic index by measuring fractional shortening at 0.2 mg/kg/min, iv for 15 to 30 mins measured after 10 mins of treatment by tissue doppler imaging method; assay type: functional, organism-based; details: time lower […], time upper 40.0 min
# How it was run: (§2)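 Male Sprague Dawley rats (150–175 g) were made diabetic with STZ 50 mg/kg i.v. in citrate buffer; fasting glycaemia >290 mg/dL at 1 week qualified. They were studied 8 weeks after STZ under urethane 1.25 g/kg i.p. Transthoracic echo with pulsed Doppler and TDI was taken before, at 15 and 30 min during i.v. infusion at 0.2 mg/kg/min, and 10 min after stopping. N = 13; one-way RM ANOVA.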
# Rattus norvegicus [8] = test: Hemodynamic activity in STZ-induced diabetic cardiomyopathy Sprague-Dawley rat model assessed as transmitral doppler flow index by measuring shortening in DT wave at 0.2 mg/kg/min, iv for 15 to 30 mins measured after 10 mins of treatment by tissue doppler imaging method; assay type: functional, organism-based; details: time lower […], time upper 40.0 min; how it was run: as §2
# [9] = Inhibition of NA+/K+ ATPase activity in STZ-induced diabetic rat left ventricular myocytes assessed as inhibition of NA+/K+ ATPase current at 20 to 100 uM for 30 min; assay type: toxicity, cell-based; details: ventricular myocyte, 0.5 h, dose 20-100 µM
# [10] = Acute toxicity in Albino Swiss CD-1 mouse assessed as prostration at 100 to 800 mg/kg, po or 100 to 300 mg/kg, iv after 24 hrs; assay type: organism-based; details: in vivo, dose 100-800 mg/kg; how it was run: as §1
# [11] = Acute toxicity in Albino Swiss CD-1 mouse assessed as gasping at 100 to 800 mg/kg, po or 100 to 300 mg/kg, iv after 24 hrs; assay type: organism-based; details: in vivo, dose 100-800 mg/kg; how it was run: as §1
# [12] = Acute toxicity in Albino Swiss CD-1 mouse assessed as convulsions at 100 to 800 mg/kg, po or 100 to 300 mg/kg, iv after 24 hrs; assay type: organism-based; details: in vivo, dose 100-800 mg/kg; how it was run: as §1
# Rattus norvegicus [13] = test: Hemodynamic activity in STZ-induced diabetic cardiomyopathy Sprague-Dawley rat model assessed as transmitral doppler flow index by measuring increasing in E and A waves at 0.2 mg/kg/min, iv for 15 to 30 mins measured after 10 mins of treatment by tissue doppler imaging method; assay type: functional, organism-based; details: time lower […], time upper 40.0 min; how it was run: as §2
# Rattus norvegicus [14] = test: Hemodynamic activity in STZ-induced diabetic cardiomyopathy Sprague-Dawley rat model assessed as transmitral doppler flow index by measuring increase in protodiastolic TDI relaxation velocity at 0.2 mg/kg/min, iv for 15 to 30 mins measured after 10 mins of treatment by tissue doppler imaging method; assay type: functional, organism-based; details: time lower […], time upper 40.0 min; how it was run: as §2
# Rattus norvegicus [15] = test: Hemodynamic activity in STZ-induced diabetic cardiomyopathy Sprague-Dawley rat model assessed as transmitral doppler flow index by measuring increase in telediastolic TDI relaxation velocity at 0.2 mg/kg/min, iv for 15 to 30 mins measured after 10 mins of treatment by tissue doppler imaging method; assay type: functional, organism-based; details: time lower […], time upper 40.0 min; how it was run: as §2
# Rattus norvegicus [16] = test: Hemodynamic activity in STZ-induced diabetic cardiomyopathy Sprague-Dawley rat model assessed as increased cardiac output at 0.2 mg/kg/min, iv for 15 to 30 mins measured after 10 mins of treatment by tissue doppler imaging method; assay type: functional, organism-based; details: time lower […], time upper 40.0 min; how it was run: as §2
# Rattus norvegicus [17] = test: Hemodynamic activity in STZ-induced diabetic cardiomyopathy Sprague-Dawley rat model assessed as effect on heart rate at 0.2 mg/kg/min, iv for 15 to 30 mins measured after 10 mins of treatment by tissue doppler imaging method; assay type: functional, organism-based; details: time lower […], time upper 40.0 min; how it was run: as §2
# Rattus norvegicus [18] = test: Hemodynamic activity in STZ-induced diabetic cardiomyopathy Sprague-Dawley rat model assessed as effect on systolic TDI velocity at 0.2 mg/kg/min, iv for 15 to 30 mins measured after 10 mins of treatment by tissue doppler imaging method; assay type: functional, organism-based; details: time lower […], time upper 40.0 min; how it was run: as §2
# Rattus norvegicus [19] = test: Hemodynamic activity in STZ-induced diabetic cardiomyopathy Sprague-Dawley rat model assessed as effect on left ventricular end-systolic diameter at 0.2 mg/kg/min, iv for 15 to 30 mins measured after 10 mins of treatment by tissue doppler imaging method; assay type: functional, organism-based; details: time lower […], time upper 40.0 min; how it was run: as §2
smiles,measurement,setting,value
C[C@]12CC[C@H](CCCC(=O)O)C[C@@H]1[C@H](O)C[C@@H]1[C@@H]2CC[C@]2(C)C(=O)CC[C@@H]12,Activity,Cavia porcellus [1],Active
CCOC(=O)CCCCC[C@H]1CC[C@@]2(C)[C@H](C1)[C@@H](O)C[C@@H]1[C@@H]2CC[C@]2(C)C(=O)CC[C@@H]12,Activity,Cavia porcellus [1],Active
same,Activity,Cavia porcellus [2],-26%
C[C@]12CC/C(=N\OCC(=O)O)C[C@@H]1[C@H](O)C[C@@H]1[C@@H]2CC[C@]2(C)C(=O)CC[C@@H]12,LD50 at 24 h,[3],> 250 mg/kg
C[C@]12CC[C@H](CC(=O)O)C[C@@H]1[C@H](O)C[C@@H]1[C@@H]2CC[C@]2(C)C(=O)CC[C@@H]12,"inhibition at […], 100 µM",Na+/K+ ATPase alpha 1,-55%
C[C@]12CC/C(=C\CCC(=O)O)C[C@@H]1[C@@H](O)C[C@@H]1[C@@H]2CC[C@]2(C)C(=O)CC[C@@H]12,Activity,Cavia porcellus [1],Active
same,Activity,Cavia porcellus [2],-26%
C[C@]12CCC(=NOCCN)C[C@@H]1C(=O)C[C@@H]1[C@@H]2CC[C@]2(C)C(=O)CC[C@@H]12 (mixture of isomers),LD50 at 24 h,[4],200 mg/kg
C[C@]12CC[C@H](CC(=O)O)C[C@@H]1[C@@H](O)C[C@@H]1[C@@H]2CC[C@]2(C)C(=O)CC[C@@H]12,Activity,Cavia porcellus [1],Active
same,Activity,Cavia porcellus [2],-26%
same,Activity,Cavia porcellus [5],23%
same,Activity,Cavia porcellus [6],Dde
CCOC(=O)CCC[C@H]1CC[C@@]2(C)[C@H](C1)[C@@H](O)C[C@@H]1[C@@H]2CC[C@]2(C)C(=O)CC[C@@H]12,Activity,Cavia porcellus [1],Active
same,Activity,Cavia porcellus [2],-26%
C[C@]12CC[C@H](CCCC(=O)O)C[C@@H]1[C@@H](O)C[C@@H]1[C@@H]2CC[C@]2(C)C(=O)CC[C@@H]12,Activity,Rattus norvegicus [7],Active
same,Activity,Rattus norvegicus [8],Active
same,Activity,Cavia porcellus [1],Active
same,Activity,Cavia porcellus [5],23%
same,Activity,Cavia porcellus [6],Dde
same,inhibition (INH),[9],Active
same,Activity,[10],Non-Toxic
same,Activity,[11],Non-Toxic
same,Activity,[12],Non-Toxic
same,Activity,Rattus norvegicus [13],Active
same,Activity,Rattus norvegicus [14],Active
same,Activity,Rattus norvegicus [15],Active
same,Activity,Rattus norvegicus [16],Active
same,Activity,Rattus norvegicus [17],Active
same,Activity,Rattus norvegicus [18],Active
same,Activity,Rattus norvegicus [19],Active
C[C@]12CC/C(=C\CCC(=O)O)C[C@@H]1[C@H](O)C[C@@H]1[C@@H]2CC[C@]2(C)C(=O)CC[C@@H]12,"inhibition at […], 100 µM",Na+/K+ ATPase alpha 1,-62%
CCOC(=O)C[C@H]1CC[C@@]2(C)[C@H](C1)[C@@H](O)C[C@@H]1[C@@H]2CC[C@]2(C)C(=O)CC[C@@H]12,Activity,Cavia porcellus [1],Active
C[C@]12CC[C@H](CCCCCC(=O)O)C[C@@H]1[C@@H](O)C[C@@H]1[C@@H]2CC[C@]2(C)C(=O)CC[C@@H]12,Activity,Cavia porcellus [1],Active
same,Activity,Cavia porcellus [2],-26%
